A short description of data set [1]: Inhibition of Wnt3A-induced Wnt transcription (unknown origin) expressed in HEK293 cells coexpressing TK-driven Rluc after 20 to 22 hrs by super-top flash reporter gene assay. It counts as cell-based. The settings on record: Homo sapiens. The method, boiled down: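 HEK-293 cells (DMEM, 10% FBS) were co-transfected with Super(8x)TOPflash, a Wnt3A expression vector and TK-driven Renilla luciferase. After 8 h at 37 °C, 5% CO2, cells were seeded at 25,000/well and treated at 1.6, 8, 40, 200, 1000 or 5000 nM, or with DMSO, for 20-22 h in triplicate. Firefly/Renilla luminescence was taken relative to DMSO, and IC50 was found by nonlinear regression.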
A general note: A reporter such as luciferase makes a cellular process visible.

Data set [2] in a line: Lipophilicity, log D of the compound at pH 3. It counts as physicochemical. The settings on record: buffer.
For data set [3], the system named is MCF7. In words: Induction of apoptosis in human MCF7 cells after 24 hrs by caspase-Glo 3/7 reagent based luminescence assay. It counts as functional, cell-based. The settings on record: MCF7, 24 h. The method, boiled down: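 MCF-7 cells were plated at 25,000/well (DMEM, 10% FBS) and grown 24 h, then treated at 1.6 nM–5 µM or with DMSO for 24 h. Caspase 3/7 activity was read by Caspase-Glo 3/7 luminescence. Triplicate signals relative to DMSO were analysed by nonlinear regression.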

Data set [4] is described as follows: Lipophilicity, log D of the compound at pH 7. It counts as physicochemical. The settings on record: buffer.
The nature of data set [5]: Solubility of the compound. It counts as physicochemical.
For data set [6], the system named is MDA-MB-231. Briefly: Antiproliferative activity against human MDA-MB-231 cells after 24 hrs by SYBR green dye based fluorescence assay. It counts as functional, cell-based. The note with it: MDA-MB-231, 24 h. An outline of the steps: (§1)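 Cells were plated at 500/well in DMEM/10% FBS and allowed to attach for 24 h at 37 °C, 5% CO2. They were then exposed to 1.6 nM–5 µM or DMSO. One plate was harvested every 24 h over 7 days and frozen at -20 °C. DNA was quantified by SYBR Green fluorescence (Ex495/Em535). Triplicate values relative to DMSO went to nonlinear regression for IC50.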

Data set [7] relates to MCF7. Briefly: Antiproliferative activity against human MCF7 cells after 24 hrs by SYBR green dye based fluorescence assay. It counts as functional, cell-based. The note with it: MCF7, 24 h. The method, boiled down: as §1
Data set [8] concerns MDA-MB-231. Briefly: Antitumor activity against human MDA-MB-231 cells xenografted in athymic nude mouse assessed as decrease in tumor volume at 5 mg/kg, ip administered per week for 16 days relative to control. It counts as functional. On the set-up: scale not given: the % may be the effect or the level left.

Values after ≈ are worked out from the molar mass of the structure shown.

As usually defined, the IC50 is the concentration that gives 50% inhibition. `O=C1CCCN1c1ccc(S(=O)(=O)N2CCCCC2)cc1` came in with an IC50 in data set [1] greater than 5000 nM.

For the compound `O=C1CCCN1c1ccc(S(=O)(=O)N2CCc3ccccc3C2)cc1`, the half-maximal inhibitory concentration (IC50) in data set [1] was 634 nM.

In data set [1], `O=C1CCCCN1c1ccc(S(=O)(=O)N2CCCc3ccccc32)cc1` came in with an IC50 greater than 5000 nM.

What is called logD is lipophilicity at a set pH, counting ionised and neutral species. For orientation: EC50 means the concentration giving half of the maximal effect. The term solubility denotes how much of the substance goes into solution per volume. For the compound `COc1ccc2c(c1)N(C)CCN2S(=O)(=O)c1ccc(N2CCCC2=O)cc1`, the logD was found to be 2.9 in data set [2] and 3 in data set [4]. The compound further yielded a concentration for a half-maximal effect (EC50) in data set [3] of 46 nM. This compound also gave a solubility in data set [5] of 69.6 µM (≈ 27.9 µg/mL). The IC50 in data set [6] turned out to be 14 nM; in data set [1], 17 nM; in data set [7] it was 14 nM.

Take `O=C1CCCN1c1ccc(S(=O)(=O)N2CCCc3ncccc32)cc1`: the IC50 in data set [1] was greater than 5000 nM.

In turn, `O=C1CCCN1c1ccc(S(=O)(=O)N2CCNc3ccccc32)cc1` displayed an IC50 in data set [1] greater than 5000 nM.

`CC(=O)N(C)c1ccc(S(=O)(=O)N2CCCc3ccccc32)cc1` showed an IC50 in data set [1] greater than 5000 nM.

Turning to `O=C1CCCN1c1ccc(S(=O)(=O)N2CCOc3ccccc32)cc1`, the logD in data set [2] and in data set [4] was 1.7 each time. In data set [5], this compound yielded a solubility of 26.6 µM (≈ 9.53 µg/mL). For the same compound, the 50% inhibitory concentration (IC50) in data set [1] is 10 nM.

With `CN1CCN(S(=O)(=O)c2ccc(N3CCC=N3)cc2)c2ccccc21`, the response in data set [3] was half-maximal at 5 nM (EC50). For the same compound, the values for the IC50 in data set [6], in data set [1] and in data set [7] were 13 nM, 18 nM and 7 nM, respectively.

In turn, `O=C1CCCN1c1ccc(S(=O)(=O)N2CCc3ccccc32)cc1` returned an IC50 in data set [1] greater than 5000 nM.

On to `O=C1CCCN1c1ccc(S(=O)(=O)N2CCCc3ccccc32)cc1`, for which the pH-dependent lipophilicity (logD) in data set [2] and in data set [4] was 2.5 throughout. Moreover, a half-maximal response in data set [3] (EC50) required 23 nM. The solubility in data set [5] was 7.8 µM (≈ 2.78 µg/mL). Besides, the results for the IC50 in data set [6], in data set [1] and in data set [7] were 15 nM, 25 nM and 17 nM, respectively.

On to `CC(C)(C)c1ccc2c(c1)CCCN2S(=O)(=O)c1ccc(N2CCCC2=O)cc1`, for which a half-maximal response in data set [3] (EC50) required 307 nM. For the same compound, the results for the concentration for half-maximal inhibition (IC50) in data set [6], in data set [1] and in data set [7] were 608 nM, 660 nM and 318 nM, respectively.

The compound `O=S(=O)(c1ccc(-n2cccn2)cc1)N1CCCc2ccccc21` gave an IC50 in data set [1] of 1650 nM.

In the case of `O=C1CCCN1c1ccc(S(=O)(=O)N2CCN(CCO)c3ccccc32)cc1`, in data set [1], the 50% inhibitory concentration (IC50) is greater than 5000 nM.

In turn, `O=C1CCCN1c1ccc(S(=O)(=O)Nc2cccc3ccccc23)cc1` yielded an IC50 in data set [1] greater than 5000 nM.

For the compound `CCCN(c1ccccc1)S(=O)(=O)c1ccc(N2CCCC2=O)cc1`, in data set [3], the concentration for a half-maximal effect (EC50) was greater than 5000 nM. Also, the concentration for half-maximal inhibition (IC50) in data set [6], in data set [1] and in data set [7] was greater than 5000 nM each time.

In data set [1], `O=C1CCCN1c1ccc(S(=O)(=O)N2CCCC3CCCCC32)cc1` (configuration not stated) yielded a concentration for half-maximal inhibition (IC50) greater than 5000 nM.

In data set [3], `COc1ccc2c(c1)CCCN2S(=O)(=O)c1ccc(N2CCCC2=O)cc1` gave an EC50 of 16 nM. For the same compound, the IC50 was 20 nM in data set [6], 6 nM in data set [1] and 25 nM in data set [7].

Consider `O=S(=O)(c1ccc(-n2cncn2)cc1)N1CCCc2ccccc21`, for which the EC50 in data set [3] was greater than 5000 nM. Moreover, the half-inhibitory concentration (IC50) in data set [6], in data set [1] and in data set [7] was greater than 5000 nM each time.

Compound `CN1CCN(S(=O)(=O)c2ccc(N3CCCC3)cc2)c2ccccc21` registered an EC50 in data set [3] of 6 nM. Besides, the half-inhibitory concentration (IC50) in data set [6] is 16 nM; in data set [1] it was 7 nM; in data set [7], 4 nM.

Take `O=C1CCCN1c1ccc(S(=O)(=O)N2CCCc3cc(C(F)(F)F)ccc32)cc1`: the half-maximal inhibitory concentration (IC50) in data set [1] stood at 54 nM.

On to `O=C1CCCN1c1ccc(S(=O)(=O)N2CCCc3cc(Cl)ccc32)cc1`, for which the log distribution coefficient (logD) in data set [2] and in data set [4] was 3.1 throughout. The solubility in data set [5] amounted to 2.9 µM (≈ 1.13 µg/mL). For the same compound, in data set [1], the IC50 was found to be 13 nM.

For the compound `Cc1ccc2c(c1)CCCN2S(=O)(=O)c1ccc(N2CCCC2=O)cc1`, the EC50 in data set [3] was found to be 61 nM. The concentration for half-maximal inhibition (IC50) in data set [6] was 17 nM; in data set [1], 7 nM; in data set [7], 15 nM.

As for `O=S(=O)(c1ccc(N2CCCC2)cc1)N1CCCc2ccccc21`, the figures for the log distribution coefficient (logD) in data set [2] and in data set [4] were 3.6 and 3.7, respectively. The compound further came in with a solubility in data set [5] of less than 0.5 µM. In addition, the midpoint of inhibition in data set [1], the IC50, lay at 20 nM.

As for `O=S(=O)(c1ccc(N2CCC=N2)cc1)N1CCCc2ccccc21`, the logD in data set [2] was found to be 1.5; in data set [4], 2.9. Besides, the concentration in solution in data set [5] (solubility) was 19 µM (≈ 6.49 µg/mL). In addition, in data set [1], half-maximal inhibition (IC50) was put at 15 nM.

Consider `O=C1CCCN1c1ccc(C(=O)N2CCCc3ccccc32)cc1`, for which, in data set [1], the concentration for half-maximal inhibition (IC50) was greater than 5000 nM.

Turning to `CC1CN(C)c2ccccc2N1S(=O)(=O)c1ccc(N2CCCC2=O)cc1` (racemic), the figures for the logD in data set [2] and in data set [4] were 3.3 and 3.6, respectively. In data set [5], this compound had a solubility of 23.1 µM (≈ 8.9 µg/mL). Also, the IC50 in data set [1] was 9 nM.

Regarding `CC1CCc2ccccc2N1S(=O)(=O)c1ccc(N2CCCC2=O)cc1` (racemic), inhibition in data set [1] was half-maximal at 11 nM (IC50).

On to `COc1cccc2c1C(=O)c1c(O)c3c(c(O)c1C2=O)C[C@@](O)(C(=O)CO)C[C@@H]3O[C@H]1C[C@H](N)[C@H](O)[C@H](C)O1` [DOXORUBICIN], for which, in data set [8], the Activity was determined as 84.3%.
